In ChEMBL document CHEMBL4732158, “Bicyclic Ligand-Biased Agonists of S1P: Exploring Side Chain Modifications to Modulate the PK, PD, and Safety Profiles” (J Med Chem, 2021):
Active and inactive are the calls of the source. The rule behind the calls is not given here.

Tests used:
[1] = Reduction in circulating lymphocytes count in Lewis rat at 0.3 mg/kg, po measured at 24 hrs by hematology analyzer based analysis; format: ADME, organism-based; set-up: scale not given: the % may be the effect or the level left; conditions: in vivo
Rattus norvegicus [2] = test: Reduction in circulating lymphocytes count in Lewis rat at 0.3 mg/kg, po measured at 4 hrs by hematology analyzer based analysis; format: functional; set-up: scale not given: the % may be the effect or the level left
[3] = Drug concentration in Lewis rat blood assessed as concentration of parent compound at 2 mg/kg, po measured at 4 hrs by LC-MS/MS analysis; format: ADME, organism-based; conditions: Lewis, blood, read-out: Ct
How it was run: (§1)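 Lewis rats (n = 2−4) dosed orally at 0.5, 1, 2 or 5 mg/kg; blood parent and phosphate metabolite concentrations and lymphocyte counts taken 4 and 24 h post-dose; phosphate-to-parent ratio from 24 h levels; significance versus vehicle by ANOVA with Dunnett's test.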

Rattus norvegicus [4] = test: Antiinflammatory activity in complete freund's adjuvant-induced Lewis rat model of arthritis assessed as reduction in paw edema administered via oral gavage once daily by plethysmometric method; format: functional, organism-based
[5] = Oral bioavailability in Sprague- Dawley rat at 1 mg/kg; format: ADME, organism-based; conditions: in vivo
[6] = Ratio of drug metabolism in Lewis rat blood assessed as phosphate ester metabolite to parent drug at 2 mg/kg, po measured at 24 hrs by LC-MS/MS analysis; format: ADME, organism-based; conditions: in vivo; how it was run: as §1
Rattus norvegicus [7] = test: Antiinflammatory activity in complete freund's adjuvant-induced Lewis rat model of arthritis assessed as reduction in paw swelling at 0.5 mg/kg, po administered via gavage once daily and measured at day 18 to 22 by plethysmometric method relative to control; format: functional; set-up: scale not given: the % may be the effect or the level left; conditions: time 18-22 day
[8] = Terminal half life in Sprague- Dawley rat at 1 mg/kg, po or 1 mg/kg, iv; format: ADME, organism-based; conditions: in vivo, read-out: beta t1/2 (converted)
How it was run: (§2)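 Single IV and oral dosing in male animals, n = 3. Rats were Sprague-Dawley. Vehicle: 18.4% hydroxypropyl-β-cyclodextrin in 13.8 mM citric acid. Blood concentrations followed over time; terminal T1/2 and steady-state volume of distribution taken from the IV dose.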

[9] = Terminal half life in cynomolgus monkey at 1 mg/kg, po or 1 mg/kg, iv; format: ADME, organism-based, Macaca fascicularis; conditions: in vivo, read-out: beta t1/2 (converted); how it was run: as §2
Rattus norvegicus [10] = test: Antiinflammatory activity in complete freund's adjuvant-induced Lewis rat model of arthritis assessed as effective dose administered via oral gavage once daily by plethysmometric method; format: functional
[11] = Volume of distribution at steady state in cynomolgus monkey at 1 mg/kg, po or 1 mg/kg, iv; format: ADME, organism-based, Macaca fascicularis; conditions: in vivo, read-out: Vdss; how it was run: as §2
[12] = Pulmonary toxicity in Lewis rat assessed as fold elevation of BAL protein content at 2 mg/kg, po by chemistry analyzer based analysis relative to control; format: organism-based; conditions: in vivo
How it was run: (§3)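 Lewis rats dosed orally; bronchoalveolar lavage protein measured at study end, expressed as fold over vehicle control.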

[13] = Clearance in Sprague- Dawley rat at 1 mg/kg, iv; format: ADME, organism-based; conditions: in vivo
[14] = Volume of distribution at steady state in Sprague- Dawley rat at 1 mg/kg, po or 1 mg/kg, iv; format: ADME, organism-based; conditions: in vivo, read-out: Vdss; how it was run: as §2
[15] = AUC ratio in orally dosed Sprague-Dawley rat blood assessed as phosphate metabolite to parent compound; format: ADME, organism-based; conditions: in vivo, po
How it was run: (§4)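 Phosphate-to-parent ratio computed as blood AUC ratio after oral dosing in rats, dogs and monkeys.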

[16] = AUC ratio in orally dosed cynomolgus monkey blood assessed as phosphate metabolite to parent compound; format: ADME, organism-based, Macaca fascicularis; conditions: in vivo, po; how it was run: as §4
Rattus norvegicus [17] = test: Antiinflammatory activity in complete freund's adjuvant-induced Lewis rat model of arthritis assessed as reduction in paw edema at 0.5 mg/kg, po administered via gavage once daily and measured at day 18 to 22 by plethysmometric method; format: functional, organism-based; conditions: time 18-22 day
[18] = Reduction in circulating lymphocytes count in Lewis rat at 2 mg/kg, po measured at 24 hrs by hematology analyzer based analysis; format: Functional, organism-based; set-up: scale not given: the % may be the effect or the level left; conditions: in vivo
How it was run: (§5)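 Lewis rats (n = 2−4) dosed orally; whole-blood lymphocyte counts taken 4 h and 24 h after dosing and reduction expressed versus vehicle-treated rats. Significance by ANOVA with Dunnett's test (p < 0.05 vs vehicle). Blood levels of parent and phosphate metabolite measured at the same time points in this PK/PD screen.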

Rattus norvegicus [19] = test: Reduction in circulating lymphocytes count in Lewis rat at 2 mg/kg, po measured at 4 hrs by hematology analyzer based analysis; format: functional; set-up: scale not given: the % may be the effect or the level left; how it was run: as §5
[20] = Cardiotoxicity in human iPSC derived cardiomyocytes assessed as change in heart rate at 10 nM measured over 2 hrs by multi-electrode array relative to control; format: toxicity, cell-based; conditions: stem cell-derived cardiomyocyte, 0.01 µM
How it was run: (§6)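 Phosphate metabolite of each compound prepared and tested on cultured human induced pluripotent stem cell-derived cardiomyocytes at 1 and 10 nM; beat rate change averaged over three or more replicates per concentration unless noted (some n = 2).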

[21] = Clearance in cynomolgus monkey at 1 mg/kg, iv; format: ADME, organism-based, Macaca fascicularis; conditions: in vivo
[22] = Drug concentration in Lewis rat blood assessed as concentration of parent compound at 2 mg/kg, po measured at 24 hrs by LC-MS/MS analysis; format: ADME, organism-based; conditions: in vivo, read-out: Ct; how it was run: as §1
[23] = Cardiotoxicity in human iPSC derived cardiomyocytes assessed as change in heart rate at 1 nM measured over 2 hrs by multi-electrode array relative to control; format: toxicity, cell-based; conditions: stem cell-derived cardiomyocyte, 0.001 µM; how it was run: as §6
Rattus norvegicus [24] = test: Antiinflammatory activity in complete freund's adjuvant-induced Lewis rat model of arthritis assessed as increase in paw volume at 2.5 mg/kg, po administered via gavage once daily by plethysmometric method; format: functional, organism-based
[25] = Oral bioavailability in cynomolgus monkey at 1 mg/kg; format: ADME, organism-based, Macaca fascicularis; conditions: in vivo
[26] = Half life in Lewis rat at 2 mg/kg, po measured at 4 to 72 hrs; format: ADME, organism-based; conditions: Lewis, in vivo, time 4-72 hrs
How it was run: (§7)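 Half-life estimated from oral-dosing blood PK profiles in Lewis rats sampled at four time points: 4, 24, 48 and 72 h.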

Rattus norvegicus [27] = test: Antiinflammatory activity in complete freund's adjuvant-induced Lewis rat model of arthritis assessed as increase in paw volume at 1 mg/kg, po administered via gavage once daily by plethysmometric method; format: functional, organism-based
Rattus norvegicus [28] = test: Antiinflammatory activity in complete freund's adjuvant-induced Lewis rat model of arthritis assessed as reduction in paw edema at 0.3 mg/kg, po administered via gavage once daily and measured at day 13 to 20 by plethysmometric method; format: functional, organism-based; conditions: time 13-20 day
[29] = Pulmonary toxicity in Lewis rat assessed as fold elevation of BAL protein content at 15 mg/kg, po by chemistry analyzer based analysis relative to control; format: organism-based; conditions: in vivo; how it was run: as §3
[30] = Drug concentration in Lewis rat blood assessed as concentration of parent compound at 1 mg/kg, po measured at 4 hrs by LC-MS/MS analysis; format: ADME, organism-based; conditions: Lewis, blood, read-out: Ct; how it was run: as §1
[31] = AUC ratio in orally dosed human blood assessed as phosphate metabolite to parent compound; format: ADME, organism-based; conditions: po
[32] = AUC ratio in orally dosed Beagle dog blood assessed as phosphate metabolite to parent compound; format: ADME, organism-based, Canis lupus familiaris; conditions: in vivo, po; how it was run: as §4
[33] = Drug metabolism in Lewis rat blood assessed as concentration of parent compound at 1 mg/kg, po measured at 24 hrs by LC-MS/MS analysis; format: ADME, organism-based; conditions: Lewis, blood, read-out: Ct; how it was run: as §1
[34] = Half life in Lewis rat at 1 mg/kg, po measured at 4 to 72 hrs; format: ADME, organism-based; conditions: in vivo, time 4-72 hrs; how it was run: as §7
[35] = Reduction in circulating lymphocytes count in Lewis rat at 1 mg/kg, po measured at 24 hrs by hematology analyzer based analysis; format: organism-based; set-up: scale not given: the % may be the effect or the level left; conditions: in vivo; how it was run: as §1
[36] = Pulmonary toxicity in Lewis rat assessed as fold elevation of BAL protein content at 1 mg/kg, po by chemistry analyzer based analysis relative to control; format: organism-based; conditions: in vivo; how it was run: as §3
Rattus norvegicus [37] = test: Reduction in circulating lymphocytes count in Lewis rat at 1 mg/kg, po measured at 4 hrs by hematology analyzer based analysis; format: functional; set-up: scale not given: the % may be the effect or the level left; how it was run: as §1
[38] = Drug metabolism in Lewis rat blood assessed as phosphate ester metabolite to parent ratio at 1 mg/kg, po measured at 24 hrs by LC-MS/MS analysis; conditions: in vivo

Structure (SMILES): C/C=C\CCC[C@@H]1CCc2cc([C@H]3CC[C@](N)(CO)C3)ccc2C1
- Activity [1]: 22%
- Activity (Rattus norvegicus [2]): 0%

Structure (SMILES): CCOCCCC1CCc2cc([C@H]3CC[C@](N)(CO)C3)ccc2C1 (single isomer, unassigned)
- concentration at 4 h [3]: 172 nM
- Activity (Rattus norvegicus [4]): Dose-dependent effect
- bioavailability [5]: 45%
- Ratio [6]: 1.8
- Activity (Rattus norvegicus [7]): 75%
- half-life [8]: 1740 min
- half-life [9]: 1260 min
- ED50 (Rattus norvegicus [10]): 0.3 mg/kg
- Vd [11]: 8.4 L/kg
- fold change (FC) [12]: 1.2
- clearance [13]: 6 mL/min/kg
- Vd [14]: 12 L/kg
- Ratio AUC [15]: 0.9
- Ratio AUC [16]: 0.73
- Activity (Rattus norvegicus [17]): inactive
- Activity [18]: 83%
- Activity (Rattus norvegicus [19]): 78%
- Activity [20]: -29%
- clearance [21]: 7.4 mL/min/kg
- concentration [22]: 110 nM
- Activity [23]: -14%
- Activity (Rattus norvegicus [24]): inactive
- bioavailability [25]: 76%
- half-life [26]: 1560 min

Structure (SMILES): COCCCCCC1CCc2cc([C@H]3CC[C@](N)(CO)C3)ccc2C1 (single isomer, unassigned; 24)
- Activity (Rattus norvegicus [4]): Dose-dependent effect
- Activity (Rattus norvegicus [27]): inactive
- Activity (Rattus norvegicus [28]): inactive

Structure (SMILES): COCCCC1CCc2cc([C@H]3CC[C@](N)(CO)C3)ccc2C1 (stereo in doubt; 22a)
- concentration at 4 h [3]: 141 nM
- Ratio [6]: 2.8
- fold change (FC) [29]: 3
- Activity [18]: 74%
- Activity (Rattus norvegicus [19]; 2 mg/kg, 4 h): 76%
- concentration [22]: 33 nM
- half-life [26]: 780 min

Structure (SMILES): CCCCCC[C@@H]1CCc2cc([C@H]3CC[C@](N)(CO)C3)ccc2C1 [BMS-986104]
- concentration at 4 h [30]: 36 nM
- Ratio AUC [31]: 0.1
- Ratio AUC [32]: 2.4
- concentration at 24 h [33]: 51 nM
- half-life [34]: > 4.17 days
- Ratio AUC [15]: 2.5
- Activity [35]: 76%
- Ratio AUC [16]: 0.3
- Activity [20]: -33%
- Activity [23]: -2%
- fold change (FC) [36]: 1.1
- Activity (Rattus norvegicus [37]): 23%
- Ratio [38]: 1.2

Structure (SMILES): CCCCCCCCc1ccc(CCC(N)(CO)CO)cc1 [FINGOLIMOD]
- Ratio AUC [31]: 0.42
- Ratio AUC [32]: 3.7
- Ratio AUC [15]: 5.6
- Ratio AUC [16]: 5.9
